SMILES strings stand for the structures.

This series in a line: Toxicity liver stage against HepG2, at 10uM. In kind it is cell-based. Also on record: test concentration 10 uM, cell line HepG2-A16-CD81EGFP. Conditions: human, HepG2-A16-CD81EGFP cells; read-out: INHIBITION
An outline of the steps: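 Uninfected HepG2-A16-CD81EGFP cells, 3 × 10^3 per well, 1536-well, plated on prespotted compound at 10 μM final, parasite-free screening media added to match infected plates; puromycin 10 μM positive, DMSO 0.5% negative; run in parallel with 48 h PbLuc assay at 37 °C, 5% CO2; viability by CellTiter-Glo luminescence, normalized to controls.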
Turning to `CN(C)CCN(C)C[C@H]1CN2CC[C@H]1C[C@@H]2CNC(=O)Nc1ccsc1`, the cytotoxicity at 10 µM came to 9.53%.

For the compound `CN1C(=O)CO[C@H](c2ccc(NC(=O)c3cccnc3)cc2)[C@H]1CO`, the cytotoxicity at 10 µM was determined as 6.15%.

As to `CCC(CNC(=O)C1CC1)(OC)c1ccccc1` (stereo unspecified), the cytotoxicity at 10 µM was -4.34%.

Take `CCN1CCc2c(c(COC)nn2C)C1`: the cytotoxicity at 10 µM was determined as 5.09%.

Take `CN1C(=O)CCCC12CCCN(C(=O)c1ccoc1)C2` (stereo unspecified): the cytotoxicity at 10 µM was -4.04%.

For `CC(C)COCC1CN(Cc2cnn(C)c2)Cc2ncn(C)c21` (stereo unspecified), the cytotoxicity at 10 µM is 0.588%.

In the case of `Cn1cc(CN2C[C@@H]3COC[C@]3(C(=O)NCc3cccs3)C2)cn1`, the cytotoxicity at 10 µM was determined as 7.22%.

As to `CC/N=c1\nc(NCC)nc2n1C(O)(Nc1cccc(Cl)c1Cl)CS2` (stereo unspecified), the cytotoxicity at 10 µM was determined as 14.1%.

`O=C(c1cc(Br)ccc1-n1cnnn1)N1CCCC1`: the cytotoxicity at 10 µM is -9.24%.

Consider `O=C(CCc1ccc2c(c1)CCO2)Nc1nnn[nH]1`, for which the cytotoxicity at 10 µM was 0.301%.

Regarding `Cc1nn(C)c(=O)c2nn(-c3ccc(Cl)cc3)c(C)c12`, the cytotoxicity at 10 µM was -4.18%.

With `O=S(=O)(Cc1ccc(Br)cc1)NCCO`, the cytotoxicity at 10 µM was 6.73%.

Consider `Cn1cc(N2CC3(CCN(S(=O)(=O)C4CC4)C3)CC2=O)cn1` (stereo unspecified), for which the cytotoxicity at 10 µM is -9.82%.

For the compound `Nc1ncc(-c2ccc(F)cc2)c(C2CCCNC2)n1` (stereo unspecified), the cytotoxicity at 10 µM amounted to 0.109%.

In the case of `O[C@@H]1C[C@H]2CN(Cc3ccccc3Cl)[C@H](Cc3ccccc3)CN2C1`, the cytotoxicity at 10 µM is -2.51%.

Regarding `CN(C)c1nccnc1C1CCN(C(=O)C2(C)CCCCN2C)CC1` (stereo unspecified), the cytotoxicity at 10 µM worked out at 10%.

With `CN(C)C(=O)C1(c2cnccn2)CCCN1C(=O)Cc1ccccc1` (stereo unspecified), the cytotoxicity at 10 µM turned out to be 0.225%.

For the compound `CC(C)c1nccn1-c1nccnc1C1CCCN1Cc1ccccc1` (stereo unspecified), the cytotoxicity at 10 µM is -0.943%.

Consider `Fc1cccc(CN2CCC(c3noc(-c4ccncc4)n3)CC2)c1F`, for which the cytotoxicity at 10 µM is -6.21%.

Turning to `CC(C)(C)c1nnc(CSc2ccccn2)o1`, the cytotoxicity at 10 µM was 5.23%.

With `O=C1CCCN1CCN1CCCCC1Cn1cccn1` (stereo unspecified), the cytotoxicity at 10 µM amounted to 12.9%.

For `CCNC(=O)C1CCN(Cc2ccccc2OCC(F)(F)F)CC1`, the cytotoxicity at 10 µM was -3.03%.

Turning to `COc1c(C)cnc(CSc2nnc(N)s2)c1C`, the cytotoxicity at 10 µM worked out at 10.1%.

In the case of `CCCc1nc(CN(C)CC2CCN(CCO)CC2)no1`, the cytotoxicity at 10 µM was found to be 2.64%.

Consider `CS(=O)(=O)NCCC1CCCCN1C(=O)NCCc1ccccc1` (stereo unspecified), for which the cytotoxicity at 10 µM was -6%.

In the case of `COCc1ccc(CNC(=O)CN2CCc3ccccc32)cc1`, the cytotoxicity at 10 µM is 6.68%.

Take `Cc1cc(NS(=O)(=O)c2ccc(Cl)s2)ccc1-n1cccc1C(=O)O`: the cytotoxicity at 10 µM came to 3.2%.

Turning to `Cc1cc(C(=O)N2CCOC(c3nc(C)n[nH]3)C2)[nH]n1` (stereo unspecified), the cytotoxicity at 10 µM is -11.7%.

With `Cc1cc2c(cc1NC(=O)NCC(C)C)OCO2`, the cytotoxicity at 10 µM came out at 1.01%.

With `COc1ccc2c(c1)CCCN2C(=O)NCCc1cnn(C)c1`, the cytotoxicity at 10 µM is -6.94%.

For the compound `O=C(CCC(=O)c1cccs1)NC1(C(=O)NCC2CC2)CCCC1`, the cytotoxicity at 10 µM was -10.6%.

Turning to `Cc1cnn(CC2CCCN2Cc2cc(=O)n3ccccc3n2)c1` (stereo unspecified), the cytotoxicity at 10 µM is -1.61%.

For the compound `Cc1ccc(C(=O)NCCCNS(C)(=O)=O)c(=O)[nH]1`, the cytotoxicity at 10 µM is -15.3%.

Regarding `CCC(CNC(=O)c1ccc(=O)[nH]n1)N1CCc2ccccc2C1` (stereo unspecified), the cytotoxicity at 10 µM is -7.9%.

In the case of `OC1CCN(Cc2cc3c(cc2Br)OCCO3)CC1`, the cytotoxicity at 10 µM worked out at 7.73%.

Consider `Cc1nn(C)c2sc(C(=O)N3CCCC(n4ccnc4C)C3)cc12` (stereo unspecified), for which the cytotoxicity at 10 µM is -10%.

Take `CCS(=O)(=O)N1CCN(CC2CC2)c2ncccc2C1`: the cytotoxicity at 10 µM came to 7.97%.

`O=C1COC2(COCCN(c3cnccn3)C2)CN1c1cccc(F)c1` (stereo unspecified): the cytotoxicity at 10 µM is -104%.

As to `COC[C@@H]1CCC[C@@]12CN(C(=O)N(C)C)CCO2`, the cytotoxicity at 10 µM was -102%.

For the compound `O=C(c1cscn1)N1CCC2(CCN(Cc3nccs3)C2)CC1`, the cytotoxicity at 10 µM is 1.8%.

For `CC(C)NC(=O)N1CCCC(c2nnc(CN3CCOCC3)n2C)C1` (stereo unspecified), the cytotoxicity at 10 µM is -0.392%.

For `CC(c1ccccn1)N(C)Cc1ccc(-n2cncn2)cc1` (stereo unspecified), the cytotoxicity at 10 µM is 5.33%.

Regarding `COc1cc(N2CCCC(c3ncc[nH]3)C2)ncn1` (stereo unspecified), the cytotoxicity at 10 µM worked out at 3.47%.

On to `CCO[C@H]1CN(C)C[C@@H]1NC(=O)c1cc(C)nc2ccc(C)cc12`, for which the cytotoxicity at 10 µM came out at 4.15%.

Take `Cc1cc(C)n(C2CCN(Cc3c(-c4cc(C)on4)nn(C)c3Cl)C2)n1` (stereo unspecified): the cytotoxicity at 10 µM came out at 3.84%.

Turning to `c1ccc(CCCC2CN(Cc3ncc[nH]3)CCO2)cc1` (stereo unspecified), the cytotoxicity at 10 µM is -3.83%.

Regarding `Cc1ccccc1C(CC(=O)NCc1n[nH]c(N)n1)c1ccccc1` (stereo unspecified), the cytotoxicity at 10 µM turned out to be 8.8%.

In the case of `CC(C)[C@H](NC(=O)c1cccc(CCC(C)(C)O)c1)C(N)=O`, the cytotoxicity at 10 µM was -0.471%.

On to `CC(=O)c1ccc(-c2cnn(CC(=O)Nc3cc(C)nn3C)c2)nc1`, for which the cytotoxicity at 10 µM was -6.93%.

For the compound `Cc1cc(N2CCCC3(CN(C)C(=O)O3)C2)c2cc3c(cc2n1)OCO3` (stereo unspecified), the cytotoxicity at 10 µM was -5.05%.

For `Cc1nc(N2CCC(O)(c3ccccc3)CC2)c2c(C)nn(C)c2n1`, the cytotoxicity at 10 µM turned out to be 1.22%.

Consider `COc1cccc(OC2CN(C(=O)Cn3nc4ccccc4n3)C2)c1`, for which the cytotoxicity at 10 µM is -6.98%.

As for `C[C@@H]1CN(C(=O)CCc2nncn2C)CC[C@@]1(O)C1CCC1`, the cytotoxicity at 10 µM was -6.65%.

For the compound `CC(C)C[C@@H](CO)n1cc(-c2cncnc2)nn1`, the cytotoxicity at 10 µM is -0.268%.

On to `CN(C)[C@H]1CN(C(=O)CCCc2ccc(F)cc2)C[C@@H]1C1CC1`, for which the cytotoxicity at 10 µM was -3.01%.

Take `COc1ccccc1CN(C)C(=O)CN1C(=O)OC[C@@H]1c1ccccc1`: the cytotoxicity at 10 µM was -43.6%.

For the compound `Nc1nc2c(c(N3CCCC(c4nnc5ccccn45)C3)n1)CCNC2` (stereo unspecified), the cytotoxicity at 10 µM is -3.57%.

Turning to `O=C1CC2(CCCC2)CC(=O)N1Cc1nccs1`, the cytotoxicity at 10 µM is 3.16%.

`CC(C)CC(O)C1CCN(C(=O)c2ccc(C(F)(F)F)nc2O)CC1` (stereo unspecified): the cytotoxicity at 10 µM amounted to 2.5%.

Consider `O=C(c1ccc(O)c(Cl)c1)N1C[C@@H](CN2CCCCCC2)[C@@H](CO)C1`, for which the cytotoxicity at 10 µM was determined as 1.89%.

As for `OCc1csc(N2CCN(Cc3cccc(F)c3)CC2)n1`, the cytotoxicity at 10 µM was -4.9%.

Turning to `CNc1ccnc(NCCC(=O)Nc2ccccc2C)n1`, the cytotoxicity at 10 µM was -1.53%.

For the compound `Nc1nccc(NCc2cc3n(n2)CCCN(C(=O)C2CCC2)C3)n1`, the cytotoxicity at 10 µM was -6.49%.

Regarding `CSCC[C@H](N)C(=O)NCc1cc2n(n1)CCCN(C(=O)C1CCC1)C2`, the cytotoxicity at 10 µM was -12.9%.

As to `CC(=O)N1CCN(c2cc(-c3ccccc3)nc3c(C)c(C)nn23)CC1`, the cytotoxicity at 10 µM was -13.1%.

With `COc1ccccc1CC(=O)N1CC[C@@]2(CCCO2)[C@@H](OC)C1`, the cytotoxicity at 10 µM was determined as 11.7%.

Regarding `Cc1ccc(C(O)CNCc2c(C(C)C)nn(C)c2N(C)C)cc1` (stereo unspecified), the cytotoxicity at 10 µM is -11.8%.

Turning to `COc1cccc(C(=O)Nc2cc(CC(C)C)nn2C)c1`, the cytotoxicity at 10 µM was -9.42%.

As for `CCn1c(C(=O)N2CCN(C(=O)COC)CC2)cc2ccccc21`, the cytotoxicity at 10 µM is -6.59%.

For `CC(C)c1nccn1C1CCCN(C(=O)c2cnn(C)c2C2CC2)C1` (stereo unspecified), the cytotoxicity at 10 µM is -5.5%.

As to `O=C(CCN1C(=O)CCC1=O)Nc1cnn(-c2ccccc2Cl)c1`, the cytotoxicity at 10 µM was -9.56%.

In the case of `O=C(NCCCn1cncn1)N1CCCC(N2CCCC2)C1` (stereo unspecified), the cytotoxicity at 10 µM is -2.66%.

For `N#Cc1cnn(-c2ccc(C(=O)Nc3ccccn3)cc2)c1N`, the cytotoxicity at 10 µM is -9.03%.

For the compound `CCc1[nH]ncc1C(=O)N1CCCC(n2ccnc2C(C)C)C1` (stereo unspecified), the cytotoxicity at 10 µM came to 2.43%.

Turning to `CCOc1cccc2c1OCC(C(=O)NS(=O)(=O)Cc1ccccc1)=C2`, the cytotoxicity at 10 µM was -7.22%.

For `COc1ccc(C(=O)N2CCCC(C)C2)cc1F` (stereo unspecified), the cytotoxicity at 10 µM was -11.6%.

Consider `Cc1ccc(OCC(O)CN2CCC(Cn3cccn3)CC2)cc1` (stereo unspecified), for which the cytotoxicity at 10 µM was -16%.

Consider `Cc1nc(CNCC2CCCN2c2cccnn2)no1` (stereo unspecified), for which the cytotoxicity at 10 µM was -1.59%.

`O[C@@H]1CN(Cc2ccc(F)cc2)CC[C@H]1NCc1ccccn1`: the cytotoxicity at 10 µM was -2.83%.

For the compound `Cc1cc(C)nc(Nc2cccc(C3CCCN(C)C3)n2)n1` (stereo unspecified), the cytotoxicity at 10 µM was -4.45%.

Regarding `CC(C)N(C)Cc1cnc2n1CCN(Cc1ccco1)C2`, the cytotoxicity at 10 µM was 2.22%.

In the case of `CCN1C[C@H]2C3(CCN(C(=O)NC(C)C)CC3)CC[C@@]2(C(=O)N(C)C)C1`, the cytotoxicity at 10 µM is -109%.

On to `CCN1CCC12CCN(C(=O)c1cc(C)on1)C2` (stereo unspecified), for which the cytotoxicity at 10 µM was 5.71%.

As for `Cn1cc(CN2CCCC23CCN(C(=O)c2cccs2)CC3)cn1`, the cytotoxicity at 10 µM was 2.17%.

With `Cc1ccc(CN2Cc3nnn(C)c3C(COCc3ccccc3)C2)o1` (stereo unspecified), the cytotoxicity at 10 µM was 5.44%.

For the compound `COc1cccc(CN(Cc2ncc[nH]2)Cc2ccco2)c1`, the cytotoxicity at 10 µM was -8.01%.

For `COc1ncccc1CN1Cc2nnn(C)c2C(COCC2CC2)C1` (stereo unspecified), the cytotoxicity at 10 µM was 12.4%.

As to `CN(C)C(=O)CN1CCC2(CCN(CC3CC3)CC2)C1=O`, the cytotoxicity at 10 µM is -3.69%.

Consider `O=C(c1ccccn1)N1CCC2(CCCN(c3nncs3)C2)C1` (stereo unspecified), for which the cytotoxicity at 10 µM was -111%.

With `O=C(c1ccno1)N1CC[C@@H]2O[C@@H](COCCN3CCCC3)CC[C@@H]21`, the cytotoxicity at 10 µM came out at 0.925%.

In the case of `CN1[C@H](Cn2cccn2)C[C@@H]2CN(Cc3cccs3)CC[C@@H]21`, the cytotoxicity at 10 µM came out at 11.9%.

Turning to `CN1CCC(N2CCC(C(=O)N(C)C)CC2)CC1`, the cytotoxicity at 10 µM is -1.82%.

`Cn1cc(C(=O)NCc2cncc3c2CCN(CC2CC2)C3)cn1`: the cytotoxicity at 10 µM is -103%.

Take `CC1=N[C@@]2(CC[C@@H]3CN(Cc4ccccc4C)C[C@@H]32)C(=O)N1CC1CC1`: the cytotoxicity at 10 µM was -2.6%.

In the case of `CCOCC(=O)N1C[C@H]2CC[C@@H](C1)N(Cc1ccccn1)C2=O`, the cytotoxicity at 10 µM stood at 10.9%.

With `N#Cc1cccc(C(=O)N2C[C@@H]3CC[C@H]2CN(C(=O)C2CCC2)C3)c1`, the cytotoxicity at 10 µM is -2.5%.

Values taken from ChEMBL document CHEMBL4513216, “Probing the Open Global Health Chemical Diversity Library for Multistage-Active Starting Points for Next-Generation Antimalarials” (ACS Infect Dis, 2020).
